Source: ChEMBL document CHEMBL1137668, “Activities of several classes of acyclic nucleoside phosphonates against camelpox virus replication in different cell culture models” (Antimicrob Agents Chemother, 2007)
Activity calls are given as the source filed them. The calls are words filed in the database; no cut-off is given here.

Tests used:
[1] = Selectivity index, ratio of CC50 for human PHK to EC50 for Camelpox virus CML1 infected in human PHK
Camelpox virus [2] = experiment: Antiviral activity against Camelpox virus CML14 infected in HEL299 cells assessed as reduction in viral titer after 6 days postinfection by virus yield reduction assay; type: functional; details: for Activity: HEL 299
Camelpox virus [3] = experiment: Antiviral activity against Camelpox virus CML1 infected in human PHK assessed as inhibition of virus-induced cytopathic effect after 6 days by Giemsa staining; type: functional, organism-based; details: CML1, 144 h
Camelpox virus [4] = experiment: Antiviral activity against Camelpox virus CML1 infected in HEL299 cells assessed as inhibition of viral replication at 5 to 13 uM after 6 days postinfection by virus yield reduction assay; type: functional, HEL 299; design: scale not given: the % may be the effect or the level left
Camelpox virus [5] = experiment: Antiviral activity against Camelpox virus CML14 infected in HEL299 cells assessed as inhibition of virus-induced cytopathic effect after 6 days by Giemsa staining; type: functional, organism-based; details: CML14, HEL 299, 144 h
Camelpox virus [6] = experiment: Antiviral activity against Camelpox virus CML14 infected in human PHK assessed as inhibition of viral replication at 5 to 13 uM after 6 days postinfection by virus yield reduction assay; type: functional; design: scale not given: the % may be the effect or the level left
[7] = Cytotoxicity against human PHK after 4 days by Z1 Coulter counting analysis; details: for CC50 at 96 h: PHK cells
Procedure, shortened: (§1)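 Cell growth inhibition: HEL cells were seeded at 3.5 × 10³ per well and PHKs at 5 × 10³ per well. Serial dilutions were added in duplicate after 1 day (HEL) or 3 days (PHK). After 4 days with compound, cells were trypsinized and counted with a Coulter counter (8 μm lower limit). CC50 is the concentration reducing growth by 50%, mean ± SD of at least two experiments.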

Camelpox virus [8] = experiment: Antiviral activity against Camelpox virus CML1 infected in HEL299 cells assessed as inhibition of virus-induced cytopathic effect after 6 days by Giemsa staining; type: functional, organism-based; details: CML1, HEL 299, 144 h
Camelpox virus [9] = experiment: Antiviral activity against Camelpox virus CML14 infected in human PHK assessed as inhibition of virus-induced cytopathic effect after 6 days by Giemsa staining; type: functional, organism-based; details: CML14, 144 h
Camelpox virus [10] = experiment: Antiviral activity against Camelpox virus CML14 infected in human PHK assessed as reduction in viral titer after 6 days postinfection by virus yield reduction assay; type: functional
[11] = Selectivity index, ratio of CC50 for human PHK to EC50 for Camelpox virus CML14 infected in human PHK
Camelpox virus [12] = experiment: Antiviral activity against Camelpox virus CML14 infected in HEL299 cells assessed as inhibition of viral replication at 5 to 13 uM after 6 days postinfection by virus yield reduction assay; type: functional, HEL 299; design: scale not given: the % may be the effect or the level left
Camelpox virus [13] = experiment: Antiviral activity against Camelpox virus CML1 infected in human PHK assessed as reduction in viral titer after 6 days postinfection by virus yield reduction assay; type: functional
Camelpox virus [14] = experiment: Antiviral activity against Camelpox virus CML1 infected in HEL299 cells assessed as reduction in viral titer after 6 days postinfection by virus yield reduction assay; type: functional; details: for Activity: HEL 299
Camelpox virus [15] = experiment: Antiviral activity against Camelpox virus CML1 infected in human PHK assessed as inhibition of viral replication at 5 to 13 uM after 6 days postinfection by virus yield reduction assay; type: functional; design: scale not given: the % may be the effect or the level left
[16] = Selectivity index, ratio of CC50 for HEL299 cells to EC50 for Camelpox virus CML1 infected in HEL299 cells; type: toxicity, cell-based, HEL 299; details: human; for selectivity ratio: HEL299 cells, read-out: Ratio CC50/IC50
[17] = Cytotoxicity against HEL299 cells after 4 days by Z1 Coulter counting analysis; type: cell-based, HEL 299; details: human; for CC50 at 96 h: HEL299 cells; procedure, shortened: as §1
[18] = Selectivity index, ratio of CC50 for HEL299 cells to EC50 for Camelpox virus CML14 infected in HEL299 cells; type: toxicity, cell-based, HEL 299; details: human; for selectivity ratio: HEL299 cells, read-out: Ratio CC50/IC50
Camelpox virus [19] = experiment: Antiviral activity against Camelpox virus CML1 infected in human PHK epithelial raft culture assessed as inhibition of virus-induced cytopathic effect at 1.8 uM after 7 days postinfection; type: functional, organism-based
Camelpox virus [20] = experiment: Antiviral activity against Camelpox virus CML1 infected in HEL299 cells assessed as suppression of viral replication at 73 uM after 6 days postinfection by virus yield reduction assay; type: functional, organism-based; details: HEL 299
Camelpox virus [21] = experiment: Antiviral activity against Camelpox virus CML14 infected in human PHK assessed as suppression of viral replication at 73 uM after 6 days postinfection by virus yield reduction assay; type: functional, organism-based
Camelpox virus [22] = experiment: Antiviral activity against Camelpox virus CML1 infected in human PHK raft culture assessed as inhibition of virus-induced cytopathic effect at 18 uM treated after 7 days postinfection; type: functional, organism-based
Camelpox virus [23] = experiment: Antiviral activity against Camelpox virus CML1 infected in differentiated human PHK raft culture assessed as reduction in viral titer determined in HEL299 cells treated after 7 days postinfection by virus yield reduction assay; type: functional; details: CML1, HEL 299, 168 h
Camelpox virus [24] = experiment: Antiviral activity against Camelpox virus CML1 infected in human PHK raft culture assessed as inhibition of virus-induced cytopathic effect at 7 uM treated after 7 days postinfection; type: functional, organism-based
Camelpox virus [25] = experiment: Antiviral activity against Camelpox virus CML1 infected in human PHK assessed as suppression of viral replication at 73 uM after 6 days postinfection by virus yield reduction assay; type: functional, organism-based
Camelpox virus [26] = experiment: Antiviral activity against Camelpox virus CML14 infected in HEL299 cells assessed as suppression of viral replication at 73 uM after 6 days postinfection by virus yield reduction assay; type: functional, organism-based; details: HEL 299
[27] = Cytotoxicity against differentiated epithelium of human PHK raft culture at 5 ug/ml after 4 days by Z1 Coulter counting analysis; details: 96 h
[28] = Cytotoxicity against differentiated epithelium of human PHK raft culture at 76 uM after 4 days by Z1 Coulter counting analysis; details: 96 h
Camelpox virus [29] = experiment: Antiviral activity against Camelpox virus CML1 infected in human PHK raft culture assessed as complete protection of differentiated cells against viral replication at 72 uM after 7 days postinfection; type: functional, organism-based
[30] = Cytotoxicity against differentiated epithelium of human PHK raft culture at 38 uM after 4 days by Z1 Coulter counting analysis; details: 96 h
Camelpox virus [31] = experiment: Antiviral activity against Camelpox virus CML1 infected in human PHK raft culture assessed as inhibition of virus-induced cytopathic effect at 9 uM after 7 days postinfection; type: functional, organism-based
Camelpox virus [32] = experiment: Antiviral activity against Camelpox virus CML1 infected in human PHK raft culture assessed as inhibition of viral replication at 38 uM after 7 days postinfection by virus yield reduction assay; type: functional, organism-based
Camelpox virus [33] = experiment: Antiviral activity against Camelpox virus CML14 infected in human PHK assessed as complete inhibition of viral replication at 4 uM after 6 days postinfection by virus yield reduction assay; type: functional, organism-based
Camelpox virus [34] = experiment: Antiviral activity against Camelpox virus CML1 infected in HEL299 cells assessed as complete inhibition of viral replication at 0.4 uM after 6 days postinfection by virus yield reduction assay; type: functional, organism-based; details: HEL 299
Camelpox virus [35] = experiment: Antiviral activity against Camelpox virus CML1 infected in human PHK assessed as complete inhibition of viral replication at 4 uM after 6 days postinfection by virus yield reduction assay; type: functional, organism-based
Camelpox virus [36] = experiment: Antiviral activity against Camelpox virus CML14 infected in HEL299 cells assessed as complete inhibition of viral replication at 0.4 uM after 6 days postinfection by virus yield reduction assay; type: functional, organism-based; details: HEL 299
Camelpox virus [37] = experiment: Antiviral activity against Camelpox virus CML1 infected in differentiated human PHK raft culture assessed as inhibition of viral replication at 6 uM treated after 7 days postinfection by virus yield reduction assay; type: functional, organism-based
Camelpox virus [38] = experiment: Antiviral activity against Camelpox virus CML1-induced cytopathic effect in human PHK raft culture assessed as full protection of differentiated epithelium at 164uM treated after 7 days postinfection; type: functional, organism-based

| SMILES | Ratio CC50/IC50 [1] | Activity (Camelpox virus [2]) | EC50 (Camelpox virus [3]) [µM] | EC50 (Camelpox virus [5]) [µM] | CC50 at 96 h [7] [µM] | EC50 (Camelpox virus [8]) [µM] | EC50 (Camelpox virus [9]) [µM] | Activity (Camelpox virus [10]) | Ratio CC50/IC50 [11] | Activity (Camelpox virus [13]) | Activity (Camelpox virus [14]) | selectivity ratio [16] | CC50 at 96 h [17] [µM] | selectivity ratio [18] | Activity (Camelpox virus [20]) | Activity (Camelpox virus [21]) | EC99 (Camelpox virus [23]) [µM] | Activity (Camelpox virus [25]) | Activity (Camelpox virus [26]) | further results |
| --- | --- | --- | --- | --- | --- | --- | --- | --- | --- | --- | --- | --- | --- | --- | --- | --- | --- | --- | --- | --- |
| Nc1nccc2c1ncn2C[C@@H](CO)OCP(=O)(O)O | 0.1 | Dose-dependent effect | 3.1 | 1.7 | 0.3 | 1.5 | 2.1 | Dose-dependent effect | 0.1 | Dose-dependent effect | Dose-dependent effect | 20 | 30 | 18 | – | – | – | – | – | Activity (Camelpox virus [4]): 99%; Activity (Camelpox virus [6]): 99%; Activity (Camelpox virus [12]): 99%; Activity (Camelpox virus [15]): 99% |
| Nc1ncn(C[C@@H](CO)OCP(=O)(O)O)c(=O)n1 | 5 | Dose-dependent effect | 14.8 | 12 | 71 | 12.3 | 9.7 | Dose-dependent effect | 7 | Dose-dependent effect | Dose-dependent effect | 45 | 550 | 46 | Active | Active | 16 | Active | Active | Activity (Camelpox virus [19]): inactive; Activity (Camelpox virus [22]): inactive; Activity (Camelpox virus [24]): inactive; Activity [27]: Toxic |
| Nc1ncnc(=O)n1C[C@H]1COP(=O)(O)CO1 | 2 | Dose-dependent effect | 18 | 3 | 34 | 4.3 | 14.8 | Dose-dependent effect | 2 | Dose-dependent effect | Dose-dependent effect | 33 | 143 | 48 | Active | Active | 67 | Active | Active | Activity [28]: Non-toxic; Activity (Camelpox virus [29]): Active |
| CCCCCCCCCCCCCCCCOCCO[PH]1(O)CO[C@@H](Cn2c(N)ncnc2=O)CO1 | – | Dose-dependent effect | – | – | – | – | – | Dose-dependent effect | – | Dose-dependent effect | – | – | – | – | – | – | – | – | – | Activity [30]: Toxic; Activity (Camelpox virus [31]): inactive; CC50 ([7]; 96 h): 54 µM; Activity (Camelpox virus [32]): Active; Activity (Camelpox virus [33]): Active; Activity (Camelpox virus [34]): Active; Activity (Camelpox virus [35]): Active; Ratio CC50/IC50 ([16]; hel 299): 10; CC50 ([17]; hel 299, 96 h): 79 µM; Activity (Camelpox virus [36]): Active; Ratio CC50/IC50 ([18]; hel 299): 12 |
| Nc1nc(N)c2ncn(C[C@@H](CO)OCP(=O)(O)O)c2n1 | 2 | Dose-dependent effect | 0.8 | 0.6 | 2 | 0.2 | 1.2 | Dose-dependent effect | 1 | Dose-dependent effect | Dose-dependent effect | 249 | 45 | 70 | – | – | – | – | – | EC99 (Camelpox virus [2]; CML14, HEL 299, 144 h): 1 µM; Activity (Camelpox virus [37]): Active; EC99 (Camelpox virus [10]; CML14, 144 h): 2 µM |
| Nc1ccn(C[C@H]2COP(=O)(O)CO2)c(=O)n1 [CYCLIC CIDOFOVIR] | 2 | Dose-dependent effect | 7.2 | 8.8 | 17 | 6.1 | 9.1 | Dose-dependent effect | 2 | Dose-dependent effect | Dose-dependent effect | 55 | 335 | 38 | – | – | 38 | – | – | EC99 (Camelpox virus [13]; CML1, 144 h): 59 µM; EC99 (Camelpox virus [14]; CML1, HEL 299, 144 h): 64 µM; Activity (Camelpox virus [38]): Active |
